Compound activity (PubChem BioAssay)
CHT PAM – CHT positive allosteric modulators, primary screen, cell-based, membrane potential dye, choline EC20 | hit rate 0.49% among 310,000 | B-score at 10 µM | High affinity choline transporter 1 (Homo sapiens), Q9GZV3 | CHT-expressing cells; active compounds read high; LV-AA mutant CHT in HEK293 cells;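 active = initial fluorescence not abnormally high and integrated response B-score, plate-corrected, over 3 SD above library mean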
NR2E3 ag-1 – inhibitors of NR2E3-RetCOR corepressor binding, primary screen, NR2E3 agonist project, biochemical, TR-FRET, GST-NR2E3, biotin-RetCOR. 1536-well. hit rate 0.12% among 320,000. Photoreceptor-specific nuclear receptor (Homo sapiens), Q9Y5X4. AID 2300, 2010. inhibition of corepressor binding, % at 4.78 µM;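 active = percent inhibition above the cutoff of mean plus 3 SD of all tested compounds, set per screening campaign, cut at about 20% in these data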;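 note: 0% = DMSO wells and 100% = biotin wells as full block of FRET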
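Material: NR2E3–RetCOR corepressor complex / Incubation: Compound–protein incubation for 5 h at 4 °C / Dosing: compound at 4.8 µM, single dose / Detection: time-resolved FRET / Benchmarks: high control biotin, low control 0.6% DMSO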
CHT block – inhibitors of human choline transporter CHT. hit rate 0.86% among 310,000. CHT-expressing cells, membrane potential dye, choline response; active compounds read low. B-score at 10 µM. AID 488975, 2010. High affinity choline transporter 1 (Homo sapiens), Q9GZV3;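 active = B-score over 3 SD under the library average, and starting fluorescence ratio not unusually high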;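 note: choline stimulus applied at its EC90 after an EC20 pre-addition; B-score computed on integrated fluorescence ratio after choline addition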
GalR3 antag – GalR3 antagonists in HEK293 cells, primary screen, cell-based, fluorescence readout; HEK293 GalR3-CNG cAMP membrane potential fluorescence; galR3 body fused to GalR1 C-terminus; inhibition, % at 3 µM; hit rate 0.44% among 360,000; AID 651719, 2012;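 active = inhibition above the screen-wide average plus 3 SD, cut at about 13% in these data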;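 note: forskolin and galanin both at EC90 stimulate the cells; cAMP rise reported by CNG channel membrane potential dye signal; 0% = forskolin plus galanin with DMSO and 100% = forskolin alone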
Target sequence (O60755 1-299 limits assumed): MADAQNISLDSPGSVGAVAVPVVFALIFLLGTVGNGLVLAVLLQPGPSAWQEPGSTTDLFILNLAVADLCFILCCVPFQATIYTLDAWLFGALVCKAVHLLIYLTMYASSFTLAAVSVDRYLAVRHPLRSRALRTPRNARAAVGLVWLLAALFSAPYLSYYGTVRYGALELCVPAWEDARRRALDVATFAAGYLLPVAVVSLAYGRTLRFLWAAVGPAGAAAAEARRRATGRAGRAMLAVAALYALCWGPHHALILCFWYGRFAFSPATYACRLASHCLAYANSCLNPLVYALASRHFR
NR2E3 ag-2 – NR2E3 agonists in two-hybrid cells, primary screen, cell-based, luminescence, CHO-S, Gal4-NCOR/VP16-NR2E3; luciferase; inhibition of corepressor binding, % at 3.98 µM; hit rate 0.35% among 360,000; AID 602229, 2012;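 active = inhibition above the mean of all tested compounds plus 3 SD, cut at about 70% in these data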;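 note: 0% = DMSO with NR2E3 transfected cells and 100% = cells lacking NR2E3 construct; higher means lower luciferase signal from less NR2E3 corepressor binding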
COUP-TFII inh – NR2F2 transcriptional activity inhibitors, primary screen, cell-based, luciferase reporter, HEK293T, luminescence. COUP transcription factor 2 (Homo sapiens), P24468. HEK293T NGFI-A luciferase reporter. inhibition, % at 8.6 µM. hit rate 0.7% among 370,000;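 active = inhibition above a per-plate cutoff, mean inhibition of test wells between control levels plus 3 SD, cut at about 38% in these data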;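 note: cells cotransfected with COUP-TFII expression vector driving the NGFI-A reporter; 0% = median of COUP-TF2 test wells and 100% = reporter-only cells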
Gal4-VP16 ctr – Gal4-VP16 luciferase reporter inhibitors, counter-screen for COUP-TFII antagonist project, cell-based, luminescence, HEK293; shares compounds with COUP-TFII inh; inhibition, % at 8.5 µM; hit rate 25% among 2,500; AID 687007, 2013; in the data active = inhibition above about 13%
COUP-TFII conf – NR2F2 transcriptional activity inhibitors, confirmation, cell-based, luciferase reporter, HEK293, triplicate. shares compounds with COUP-TFII inh. HEK293 NGFI-A luciferase reporter, luminescence. inhibition, % at 8.5 µM. hit rate 45% among 2,500. AID 687008, 2013;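 active = mean inhibition over three repeats above a set limit taken from the earlier primary screen, cut at about 38% in these data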;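 note: 100% = cells given the luciferase reporter alone without the COUP-TF2 vector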
* hit, by the source's call; ! = a repeat was not active. An excerpt weighted towards active compounds, which were near 2.3% of everything screened.

Screening O=C(Nc1ccc(N2CCN(c3ncccc3C(F)(F)F)CC2)nc1)c1cccs1 returned CHT PAM inactive, NR2E3 ag-1 0.2, CHT block inactive, GalR3 antag -5.7, NR2E3 ag-2 7.0, COUP-TFII inh 52.3*, Gal4-VP16 ctr 5.4 and COUP-TFII conf 40.5*.
`CCN(CC)C(=O)CC[C@H]1CC[C@]2(CCCN(Cc3cccnc3)C2)O1` gave COUP-TFII inh 13.8.
For COc1ccc(/C(O)=C2/C(=O)C(=O)N(c3ccccn3)C2c2ccc(OC)cc2)cc1 (stereo not given) the results were GalR3 antag -8.9, NR2E3 ag-2 -28.4 and COUP-TFII inh -7.6.
For CSc1ccc(CN(C)C(=O)c2cc(S(=O)(=O)NCc3ccccc3)ccc2C)cc1 the results were CHT PAM inactive, NR2E3 ag-1 1.1, CHT block inactive, GalR3 antag -4.8, NR2E3 ag-2 27.2, COUP-TFII inh 53.3*, Gal4-VP16 ctr -4.9 and COUP-TFII conf 8.7.
Screening Cc1nc2cc(C(=O)N3CCN(C(=O)C(Cl)Cl)CC3)ccc2n1C1CCCC1 returned COUP-TFII inh 3.6.
`CCOC(=O)c1cnc2c(cnn2C)c1NCCCN(C)C` gave CHT PAM inactive, NR2E3 ag-1 -0.3, CHT block inactive, GalR3 antag -4.2, NR2E3 ag-2 14.4 and COUP-TFII inh -7.3.
`COCCNC(=O)C[C@H]1CC[C@H]2[C@@H](COc3ccc(NS(=O)(=O)c4ccc(Cl)cc4)cc3C(=O)N2C)O1` gave COUP-TFII inh -3.8.
CC(C)(C)c1ccc(Oc2ccc(NC(=O)C3CC=CCC3C(=O)O)cc2)cc1 (stereo not given) was read as CHT PAM inactive, NR2E3 ag-1 1.3, CHT block inactive, GalR3 antag -1.0, NR2E3 ag-2 35.9, COUP-TFII inh 90.9*, Gal4-VP16 ctr 15.1* and COUP-TFII conf -0.8.
`CCC(C(=O)NCc1ccccc1)n1c(CSCCOc2ccccc2)nc2ccccc21` (stereo not given) gave GalR3 antag -5.2, COUP-TFII inh 58.4*, Gal4-VP16 ctr 7.5 and COUP-TFII conf 23.3.
Screening CN(C)CC(=O)N[C@@H]1C[C@@H]2O[C@@H](CO)CC[C@@H]2O[C@@H]1CCc1ccc(-c2ccc(F)cc2)cc1 returned COUP-TFII inh 0.8.
`Cc1nc2ccc(NC(=O)c3ccc(S(=O)(=O)N(C)c4ccccc4)cc3)cc2s1` gave CHT PAM inactive, NR2E3 ag-1 5.3, CHT block inactive, GalR3 antag -11.3, NR2E3 ag-2 -11.8, COUP-TFII inh 49.1*, Gal4-VP16 ctr -17.9 and COUP-TFII conf 7.7.
Screening CCc1ccc(-c2nc(CN3CCC(C(=O)N4CCN(c5ccccc5)CC4)CC3)c(C)o2)cc1 returned CHT PAM inactive, NR2E3 ag-1 0.2, CHT block inactive, GalR3 antag -6.7, NR2E3 ag-2 29.0, COUP-TFII inh 42.3*, Gal4-VP16 ctr 6.4 and COUP-TFII conf 15.5.
`CN(C)c1ccc(C=c2c3cc([N+](=O)[O-])ccc3n3c2cc(-c2ccccc2)[n+]3C)cc1` gave GalR3 antag -1.5, NR2E3 ag-2 -11.4, COUP-TFII inh 68.5*, Gal4-VP16 ctr 53.4* and COUP-TFII conf 58.9*.
COc1cc(C=C2CCCC(=Cc3ccc(OCC4CO4)c(OC)c3)C2=O)ccc1OCC1CO1 (stereo not given) was read as GalR3 antag -4.2, NR2E3 ag-2 30.1, COUP-TFII inh 68.5*, Gal4-VP16 ctr 25.2* and COUP-TFII conf 69.5*.
`COc1cc(/C=C2/C(=O)NN(c3ccc(Cl)cc3)C2=O)cc(Br)c1O` gave CHT PAM inactive, NR2E3 ag-1 1.7, CHT block inactive, GalR3 antag -4.6, NR2E3 ag-2 -8.6 and COUP-TFII inh 20.8.
O=C(C1=C(O)C(=O)N(Cc2ccco2)C1c1cccs1)c1cccs1 (stereo not given) was read as CHT PAM inactive, NR2E3 ag-1 9.9, CHT block inactive, GalR3 antag -4.6, NR2E3 ag-2 13.2 and COUP-TFII inh 10.9.
`Cc1cc(C)n2c(Nc3ccc4c(c3)OCCO4)c(-c3cc4ccccc4o3)nc2n1` gave GalR3 antag -3.0, NR2E3 ag-2 28.8, COUP-TFII inh 51.3*, Gal4-VP16 ctr -26.4 and COUP-TFII conf -15.8.
CCc1ccc(NC(=O)C2=CC(c3ccc(OC)c(OC)c3)=NS(=O)(=O)N2C)cc1 was read as CHT PAM inactive, NR2E3 ag-1 -2.3, CHT block inactive, NR2E3 ag-2 1.9, COUP-TFII inh 38.2*, Gal4-VP16 ctr -2.2 and COUP-TFII conf 25.9.
Screening COCCCNC(=O)C[C@H]1C[C@@]2(C(=O)OC)C(=C[C@H](C(C)C)O[C@@H]2C2CC2)N(CCC2=CCCCC2)C1=O returned COUP-TFII inh 11.6.
`CCN(CC)c1nc(C=Cc2ccc(N(C)C)cc2)c2nccnc2n1` gave GalR3 antag -4.4, NR2E3 ag-2 -9.9, COUP-TFII inh 87.9*, Gal4-VP16 ctr -11.7 and COUP-TFII conf -4.4.
`O=C(Nc1ccc(F)cc1)OCCN1C(=O)CCC12CCC(c1ccc(Cl)cc1)CC2` (stereo not given) gave COUP-TFII inh -1.6.
Screening Cc1ccc(CN2CCCCC(NC(=O)c3cccc([N+](=O)[O-])c3)C2=O)cc1 (stereo not given) returned COUP-TFII inh 3.4.
COc1ccc(CN2CCN(CCC(C)C)C(CCO)C2)cc1Cn1cccn1 (stereo not given) was read as CHT PAM inactive, NR2E3 ag-1 -4.2, CHT block inactive, GalR3 antag 0.1, NR2E3 ag-2 8.2 and COUP-TFII inh -1.1.
c1ccc(Cn2c(SCC3CCC3)nnc2-c2cccnc2)cc1 was read as COUP-TFII inh 13.1.
`Cc1cc(=O)n2c3c(c4c(cc13)c(CN(C)C)cc(=O)n4C)OC2` gave GalR3 antag -6.2, NR2E3 ag-2 -17.0, COUP-TFII inh 78.2*, Gal4-VP16 ctr -6.9 and COUP-TFII conf -1.1.
